CYP2C9 act – human CYP2C9 activators, primary screen, biochemical, luminescence. hit rate 1.4% among 96,000. recombinant CYP2C9, luciferin-H conversion; hits give high values; factor 1 = untreated enzyme, 0 = blocked. Cytochrome P450 2C9 (Homo sapiens), P11712. activation factor at 5 µM;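 active = activation factor of 2 or more for CYP2C9 at a 5 µM dose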;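 also: 0 = sulfaphenazole-blocked wells and 1 = vehicle-only wells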
CYP2C19 inhib – blockers of cytochrome P450 2C19 activity – biochemical, luminescence, ADME assay, primary screen | P33261 | CYP2C19 Supersomes, luciferin-H EGE luminescence, 30 min | inhibition, % at 5 µM | hit rate 21% among 96,000 | AID 778, 2007;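 active = CYP2C19 inhibition above a set limit at 5 µM in the primary screen, cut at about 50% in these data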;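 also: plate controls were negative control wells for no effect and 2.5 mM tranylcypromine positive control for full effect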
Cav3 T inh – Cav3.2 calcium influx blockers – cell-based, Fluo-4 calcium fluorescence, FDSS, MLSMR library, primary screen. Cav3.2-expressing cells; hits give low values. AID 449739, 2010. Voltage-dependent T-type calcium channel subunit alpha-1H (Homo sapiens), O95180. B-score at 10 µM. hit rate 4% among 100,000;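 active = single-dose well whose peak fluorescence ratio is a statistical outlier from its plate by either plate-standardised score or position-corrected B-score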
HIV Rev-RRE inh – HIV-1 Rev-RRE binding inhibitors, primary screen, biochemical, FRET, protein-RNA interaction; P05866; Rev peptide-RRE RNA binding; inhibition, % at 8 µM; hit rate 0.79% among 97,000; AID 704, 2007;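 active = inhibition above the screen-wide mean plus 3 SD, cut at about 35% in these data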;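 also: 0% = median DMSO wells and 100% = median Neomycin B control wells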
Target sequence (P05866 whole entry, looked up): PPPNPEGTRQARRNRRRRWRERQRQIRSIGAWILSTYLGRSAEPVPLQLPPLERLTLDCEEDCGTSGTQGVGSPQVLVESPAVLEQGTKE
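System: Cy5-labelled duplex RRE RNA binding fluorescein-labelled HIV Rev peptide; Signal: fluorescein-to-Cy5 FRET, 480 nm excitation; Also added: labelled Rev peptide; Compound: one concentration, 8 µM nominal; Buffer or medium: HEPES pH 7.5 salt buffer with EDTA; Read-out: % inhibition of FRET ratio versus controls; Schedule: 5 min preincubation and 15 min binding, 25 °C.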
CYP2C19 activ – human CYP2C19 activators, primary screen, biochemical, luminescence. 96,000 tested, under 10 active. activation factor at 5 µM. recombinant CYP2C19, luciferin-H EGE luminescence; hits give high values; 0 = fully inhibited enzyme, 1 = untreated enzyme. AID 1025, 2008;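 active = activation factor of at least 2 at 5 µM in the primary screen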;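 also: 0 = wells with 2.5 mM tranylcypromine and 1 = vehicle-only wells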
CYP2C9 inh – blockers of cytochrome P450 2C9 activity – biochemical, luminescence, ADME assay, primary screen; hit rate 20% among 96,000; inhibition, % at 5 µM; CYP2C9 Supersomes, luciferin-H conversion; P11712; AID 777, 2007;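 active = blocking of liver enzyme CYP2C9 beyond about 50% at 5 µM, limit read from the data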
Starred values were filed as active, the others as inactive. Most compounds without a hit are left out; they make up all but 27% or so of the library.

Results for CCC(C)NC(=O)c1cc2cc3ccc(OC)cc3nc2s1 (configuration not stated) ?
CYP2C9 act: 0.2; CYP2C19 inhib: 76*; Cav3 T inh: -0.24; HIV Rev-RRE inh: -2; CYP2C19 activ: 0.2; CYP2C9 inh: 84*

Results for Cc1ccsc1C(=O)N1CC(=O)Nc2ccccc21 ?
CYP2C9 act: 1.1; CYP2C19 inhib: 23; Cav3 T inh: -0.47; HIV Rev-RRE inh: 2; CYP2C19 activ: 0.8; CYP2C9 inh: -7

What do the screens show for `CCCCn1c(SCC(=O)N2CC(C)CC(C)C2)nc2cc(S(N)(=O)=O)ccc21` (configuration not stated)?
CYP2C9 act: 0.9; CYP2C19 inhib: -3; Cav3 T inh: -2; CYP2C19 activ: 1; CYP2C9 inh: 12

How did Nc1c(S(=O)(=O)c2cccc(Cl)c2)c2nc3ccccc3nc2n1/N=C/c1ccc(O)c(O)c1 do in these assays?
CYP2C9 act: 0.9; CYP2C19 inhib: -13; Cav3 T inh: -0.7; HIV Rev-RRE inh: 4; CYP2C19 activ: 1.1; CYP2C9 inh: 8

How did Cc1cc(=O)n2cc(-c3ccccc3)nc2[nH]1 do in these assays?
CYP2C9 act: 0.8; CYP2C19 inhib: 17; Cav3 T inh: 0.025; HIV Rev-RRE inh: 5; CYP2C19 activ: 0.8; CYP2C9 inh: 16

What do the screens show for `N#Cc1ncc(C(F)(F)F)cc1Sc1ccc(N)cc1`?
CYP2C9 act: 0.2; CYP2C19 inhib: 96*; Cav3 T inh: -0.88; HIV Rev-RRE inh: 16; CYP2C19 activ: 0; CYP2C9 inh: 81*

How did Cc1ccccc1Cn1c(C(=O)OC(C)C)cc2c1ccn2C do in these assays?
CYP2C9 act: 0.7; CYP2C19 inhib: 53*; Cav3 T inh: -0.84; HIV Rev-RRE inh: -1; CYP2C19 activ: 0.5; CYP2C9 inh: 28

What do the screens show for `Cc1nn(C(C)(C)C)c(OC(=O)c2cccs2)c1S(=O)(=O)c1ccccc1`?
CYP2C9 act: 0.1; CYP2C19 inhib: 33; Cav3 T inh: -2.9; HIV Rev-RRE inh: 18; CYP2C19 activ: 0.7; CYP2C9 inh: 87*

How did CCCOc1ccc(CSc2nnc(CCC)n2N)cc1 do in these assays?
CYP2C9 act: 0.5; CYP2C19 inhib: 66*; Cav3 T inh: 0.9; HIV Rev-RRE inh: -1; CYP2C19 activ: 0.3; CYP2C9 inh: 55*

What do the screens show for `O=C(NCC(c1cccnc1)N1CCN(c2ccc(F)cc2)CC1)c1ccc(F)cc1` (configuration not stated)?
CYP2C9 act: 0.2; CYP2C19 inhib: 81*; Cav3 T inh: -0.46; HIV Rev-RRE inh: 4; CYP2C19 activ: 0.2; CYP2C9 inh: 77*

Results for CCCNC(=O)CN1C(=O)NC2(CCCc3cc(OC)ccc32)C1=O (configuration not stated) ?
CYP2C9 act: 1.1; CYP2C19 inhib: 3; Cav3 T inh: 0.017; HIV Rev-RRE inh: 7; CYP2C19 activ: 1; CYP2C9 inh: -15

How did N#Cc1nc(-c2ccco2)oc1NCCCn1ccnc1 do in these assays?
CYP2C9 act: 0.2; CYP2C19 inhib: 86*; Cav3 T inh: -5.8e-06; HIV Rev-RRE inh: 5; CYP2C19 activ: 0.1; CYP2C9 inh: 84*

Results for OCC#CCSc1nnc(-c2ccc(Br)cc2)o1 ?
CYP2C9 act: 0.8; CYP2C19 inhib: 60*; Cav3 T inh: -0.051; HIV Rev-RRE inh: 4; CYP2C19 activ: 0.4; CYP2C9 inh: 24

What do the screens show for `Cc1ccc(S(=O)(=O)N/N=C\c2ccc3c(c2)OCO3)cc1`?
CYP2C9 act: 0.3; CYP2C19 inhib: 59*; Cav3 T inh: -3.3; HIV Rev-RRE inh: -2; CYP2C19 activ: 0.4; CYP2C9 inh: 75*

How did Cc1cc(C(=O)CN2C(=O)NC3(CCCc4ccccc43)C2=O)c(C)n1C (configuration not stated) do in these assays?
CYP2C9 act: 0.3; CYP2C19 inhib: 32; Cav3 T inh: 0.2; HIV Rev-RRE inh: 2; CYP2C19 activ: 0.7; CYP2C9 inh: 72*

Results for Cc1ccc2nc(NC(=O)CN(C)S(=O)(=O)c3cccc4nsnc34)sc2c1 ?
CYP2C9 act: 0.8; CYP2C19 inhib: 23; Cav3 T inh: -0.71; HIV Rev-RRE inh: 6; CYP2C19 activ: 0.8; CYP2C9 inh: 19

Results for O=C(Nc1c(C(=O)N2CCOCC2)cnn1-c1ccccc1Cl)c1ccco1 ?
CYP2C9 act: 1.3; CYP2C19 inhib: -18; Cav3 T inh: 0.02; HIV Rev-RRE inh: 1; CYP2C19 activ: 1.2; CYP2C9 inh: -29

What do the screens show for `CCC(=O)N(CCc1ccccc1)Cc1cc2cc3c(cc2[nH]c1=O)OCO3`?
CYP2C9 act: 0.9; CYP2C19 inhib: 8; Cav3 T inh: 0.08; HIV Rev-RRE inh: -1; CYP2C19 activ: 0.9; CYP2C9 inh: 12
